Measurements taken from ChEMBL document CHEMBL4229342, “Synthesis of novel proxyphylline derivatives with dual Anti-Candida albicans and anticancer activity” (Eur J Med Chem, 2018).

Legend:
Type in all cases: functional
MCF7 [1] = test: Antiproliferative activity against human MCF7 cells assessed as cell viability at 25 uM after 72 hrs by MTT assay; settings: MCF7, 72 h, read-out: Activity
Procedure, shortened: (§1)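 MTT viability assay in CCRF-CEM and MCF-7 cells after 72 h exposure at 25, 50, 100 and 200 µM. Results are relative to control cells without inhibitor in 0.5% DMSO. Done in triplicate; values are means ± SD of three independent experiments.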

Candida albicans [2] = test: Growth inhibition of Candida albicans ATCC 90028 at 16 ug/ml incubated for 18 hrs at 35 degC by broth microdilution method relative to control; settings: ATCC 90028, 18 h, read-out: GI
Candida albicans [3] = test: Growth inhibition of Candida albicans ATCC 90028 at 2 ug/ml incubated for 18 hrs at 35 degC by broth microdilution method relative to control; settings: ATCC 90028, 18 h, read-out: GI
Candida albicans [4] = test: Growth inhibition of Candida albicans ATCC 90028 at 0.25 ug/ml incubated for 18 hrs at 35 degC by broth microdilution method relative to control; settings: ATCC 90028, 18 h, read-out: GI
Candida albicans [5] = test: Growth inhibition of Candida albicans ATCC 90028 at 8 ug/ml incubated for 48 hrs at 35 degC by broth microdilution method relative to control; settings: ATCC 90028, 48 h, read-out: GI
Candida albicans [6] = test: Growth inhibition of Candida albicans ATCC 90028 at 0.25 ug/ml incubated for 4 hrs at 35 degC by broth microdilution method relative to control; settings: ATCC 90028, 4 h, read-out: GI
Candida albicans [7] = test: Fungicidal activity against Candida albicans ATCC 90028 assessed as log reduction in cell viability at 16 ug/ml after 48 hrs at 35 degC
Procedure, shortened: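 MFC assay on C. albicans ATCC 90028 following M27-A3, at the molar equivalent of 16 µg/mL. CFU of treated cells were compared with CFU of the untreated inoculum. Activity is given as lg R = lg CFU/mL control − lg CFU/mL treated, and lg R ≥3 was defined as fungicidal. Values are means of two independent experiments.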

MCF7 [8] = test: Antiproliferative activity against human MCF7 cells assessed as cell viability at 100 uM after 72 hrs by MTT assay; settings: MCF7, 72 h, read-out: Activity; procedure, shortened: as §1
Candida albicans [9] = test: Growth inhibition of Candida albicans ATCC 90028 at 0.125 ug/ml incubated for 18 hrs at 35 degC by broth microdilution method relative to control; settings: ATCC 90028, 18 h, read-out: GI
CCRF-CEM [10] = test: Antiproliferative activity against human CCRF-CEM cells assessed as cell viability at 100 uM after 72 hrs by MTT assay; settings: read-out: Activity; procedure, shortened: as §1
Candida albicans [11] = test: Growth inhibition of Candida albicans ATCC 90028 at 1 ug/ml incubated for 18 hrs at 35 degC by broth microdilution method relative to control; settings: ATCC 90028, 18 h, read-out: GI
Candida albicans [12] = test: Growth inhibition of Candida albicans ATCC 90028 at 0.5 ug/ml incubated for 18 hrs at 35 degC by broth microdilution method relative to control; settings: ATCC 90028, 18 h, read-out: GI
Candida albicans [13] = test: Growth inhibition of Candida albicans ATCC 90028 at 0.125 ug/ml incubated for 4 hrs at 35 degC by broth microdilution method relative to control; settings: ATCC 90028, 4 h, read-out: GI
CCRF-CEM [14] = test: Antiproliferative activity against human CCRF-CEM cells assessed as cell viability at 200 uM after 72 hrs by MTT assay; settings: read-out: Activity; procedure, shortened: as §1
CCRF-CEM [15] = test: Antiproliferative activity against human CCRF-CEM cells assessed as cell viability at 50 uM after 72 hrs by MTT assay; settings: read-out: Activity; procedure, shortened: as §1
Candida albicans [16] = test: Growth inhibition of Candida albicans ATCC 90028 at 8 ug/ml incubated for 18 hrs at 35 degC by broth microdilution method relative to control; settings: ATCC 90028, 18 h, read-out: GI
Candida albicans [17] = test: Growth inhibition of Candida albicans ATCC 90028 at 2 ug/ml incubated for 4 hrs at 35 degC by broth microdilution method relative to control; settings: ATCC 90028, 4 h, read-out: GI
Candida albicans [18] = test: Growth inhibition of Candida albicans ATCC 90028 at 8 ug/ml incubated for 4 hrs at 35 degC by broth microdilution method relative to control; settings: ATCC 90028, 4 h, read-out: GI
Candida albicans [19] = test: Growth inhibition of Candida albicans ATCC 90028 at 1 ug/ml incubated for 4 hrs at 35 degC by broth microdilution method relative to control; settings: ATCC 90028, 4 h, read-out: GI
Candida albicans [20] = test: Growth inhibition of Candida albicans ATCC 90028 at 0.0313 ug/ml incubated for 4 hrs at 35 degC by broth microdilution method relative to control; settings: ATCC 90028, 4 h, read-out: GI
Candida albicans [21] = test: Growth inhibition of Candida albicans ATCC 90028 at 4 ug/ml incubated for 18 hrs at 35 degC by broth microdilution method relative to control; settings: ATCC 90028, 18 h, read-out: GI
Candida albicans [22] = test: Growth inhibition of Candida albicans ATCC 90028 at 0.0625 ug/ml incubated for 4 hrs at 35 degC by broth microdilution method relative to control; settings: ATCC 90028, 4 h, read-out: GI
MCF7 [23] = test: Antiproliferative activity against human MCF7 cells assessed as cell viability at 50 uM after 72 hrs by MTT assay; settings: MCF7, 72 h, read-out: Activity; procedure, shortened: as §1
Candida albicans [24] = test: Growth inhibition of Candida albicans ATCC 90028 at 0.5 ug/ml incubated for 4 hrs at 35 degC by broth microdilution method relative to control; settings: ATCC 90028, 4 h, read-out: GI
CCRF-CEM [25] = test: Antiproliferative activity against human CCRF-CEM cells assessed as cell viability at 25 uM after 72 hrs by MTT assay; settings: read-out: Activity; procedure, shortened: as §1
MCF7 [26] = test: Antiproliferative activity against human MCF7 cells assessed as cell viability at 200 uM after 72 hrs by MTT assay; settings: MCF7, 72 h, read-out: Activity; procedure, shortened: as §1
Candida albicans [27] = test: Growth inhibition of Candida albicans ATCC 90028 at 16 ug/ml incubated for 48 hrs at 35 degC by broth microdilution method relative to control; settings: ATCC 90028, 48 h, read-out: GI
Candida albicans [28] = test: Growth inhibition of Candida albicans ATCC 90028 at 0.0313 ug/ml incubated for 18 hrs at 35 degC by broth microdilution method relative to control; settings: ATCC 90028, 18 h, read-out: GI
Candida albicans [29] = test: Growth inhibition of Candida albicans ATCC 90028 at 0.0625 ug/ml incubated for 18 hrs at 35 degC by broth microdilution method relative to control; settings: ATCC 90028, 18 h, read-out: GI

SMILES | viability at 25 µM (MCF7 [1]) | inhibition of growth at 16 µg/mL (Candida albicans [2]) | inhibition of growth at 2 µg/mL (Candida albicans [3]) | inhibition of growth at 0.25 µg/mL (Candida albicans [4]) | inhibition of growth at 8 µg/mL (Candida albicans [5]) | inhibition of growth at 0.25 µg/mL (Candida albicans [6]) | log(activity) (Candida albicans [7]) | viability at 100 µM (MCF7 [8]) | inhibition of growth at 0.125 µg/mL (Candida albicans [9]) | viability at 100 µM (CCRF-CEM [10]) | inhibition of growth at 1 µg/mL (Candida albicans [11]) | inhibition of growth at 0.5 µg/mL (Candida albicans [12]) | viability at 200 µM (CCRF-CEM [14]) | viability at 50 µM (CCRF-CEM [15]) | inhibition of growth at 8 µg/mL (Candida albicans [16]) | inhibition of growth at 2 µg/mL (Candida albicans [17]) | inhibition of growth at 1 µg/mL (Candida albicans [19]) | viability at 50 µM (MCF7 [23]) | viability at 25 µM (CCRF-CEM [25]) | viability at 200 µM (MCF7 [26]) | also measured
CC(Cn1cnc2c1c(=O)n(C)c(=O)n2C)OC(=O)Sc1ccccc1 (configuration not stated) | 86.8% | 99.8% | 100% | 100% | 99.2% | 99.5% | 0.1 | 69.9% | 99.5% | 14.5% | 99.9% | 99.9% | 0.5% | 37.1% | 100% | 99.3% | 99.5% | 81.9% | 53.9% | 43.1% | inhibition of growth at 0.125 µg/mL (Candida albicans [13]): 99.1%; inhibition of growth at 8 µg/mL (Candida albicans [18]): 99.5%; inhibition of growth at 0.0313 µg/mL (Candida albicans [20]): 99.3%; inhibition of growth at 4 µg/mL (Candida albicans [21]): 99.8%; inhibition of growth at 0.0625 µg/mL (Candida albicans [22]): 99.1%; inhibition of growth at 0.5 µg/mL (Candida albicans [24]): 99.4%; inhibition of growth at 16 µg/mL (Candida albicans [27]): 99.5%; inhibition of growth at 0.0313 µg/mL (Candida albicans [28]): 99.8%; inhibition of growth at 0.0625 µg/mL (Candida albicans [29]): 99.7%
COC(C(=O)OC(C)Cn1cnc2c1c(=O)n(C)c(=O)n2C)c1ccc2ccccc2c1 (configuration not stated) | 93.5% | 99.2% | 99% | 99% | 99% | 99.1% | 0.4 | 83.7% | 99.1% | 27.6% | 99.1% | 99.2% | 15% | 28.2% | 99% | 99.1% | 99% | 86.3% | 84.7% | 68.8% | inhibition of growth at 0.125 µg/mL (Candida albicans [13]): 99%; inhibition of growth at 8 µg/mL (Candida albicans [18]): 99%; inhibition of growth at 0.0313 µg/mL (Candida albicans [20]): 99.1%; inhibition of growth at 4 µg/mL (Candida albicans [21]): 99%; inhibition of growth at 0.0625 µg/mL (Candida albicans [22]): 99.1%; inhibition of growth at 0.5 µg/mL (Candida albicans [24]): 99.1%; inhibition of growth at 16 µg/mL (Candida albicans [27]): 99%; inhibition of growth at 0.0313 µg/mL (Candida albicans [28]): 99%; inhibition of growth at 0.0625 µg/mL (Candida albicans [29]): 99.1%
CC(Cn1cnc2c1c(=O)n(C)c(=O)n2C)OC(=O)N1c2ccccc2Sc2ccccc21 (configuration not stated) | 90.5% | 100% | 99.8% | 100% | 99.2% | 99.5% | 0.3 | 73.4% | 99.9% | 33.8% | 99.8% | 99.8% | 47.1% | 77.4% | 99.7% | 99.2% | 99% | 89.9% | 105% | 37% | inhibition of growth at 0.125 µg/mL (Candida albicans [13]): 99.2%; inhibition of growth at 8 µg/mL (Candida albicans [18]): 99.5%; inhibition of growth at 0.0313 µg/mL (Candida albicans [20]): 99.3%; inhibition of growth at 4 µg/mL (Candida albicans [21]): 99.9%; inhibition of growth at 0.0625 µg/mL (Candida albicans [22]): 99.2%; inhibition of growth at 0.5 µg/mL (Candida albicans [24]): 99.5%; inhibition of growth at 16 µg/mL (Candida albicans [27]): 99.2%; inhibition of growth at 0.0313 µg/mL (Candida albicans [28]): 100%; inhibition of growth at 0.0625 µg/mL (Candida albicans [29]): 99.9%
Cc1ccc(C(=O)CC(=O)OC(C)Cn2cnc3c2c(=O)n(C)c(=O)n3C)cc1 (configuration not stated) | 89% | 100% | 100% | 100% | 99.3% | 99.2% | 0.5 | 86.6% | 100% | 67.3% | 100% | 99.8% | 31.6% | 74.2% | 100% | 99.2% | 99.2% | 82.2% | 89.5% | 82.7% | inhibition of growth at 0.0313 µg/mL (Candida albicans [20]): 99.8%; inhibition of growth at 4 µg/mL (Candida albicans [21]): 100%; inhibition of growth at 0.0625 µg/mL (Candida albicans [22]): 99.3%; inhibition of growth at 0.5 µg/mL (Candida albicans [24]): 99.2%; inhibition of growth at 16 µg/mL (Candida albicans [27]): 99.1%; inhibition of growth at 0.0313 µg/mL (Candida albicans [28]): 100%; inhibition of growth at 0.0625 µg/mL (Candida albicans [29]): 99.8%
Brc1c(Br)c(Br)c2[nH]cnc2c1Br | 19.6% | – | – | – | – | – | – | 9% | – | 0% | – | – | 0% | 0% | – | – | – | 24.6% | 6.3% | 1.7% | –
